Test results published in ChEMBL document CHEMBL3627606, “Development of Novel, CNS Penetrant Positive Allosteric Modulators for the Metabotropic Glutamate Receptor Subtype 1 (mGlu1), Based on an N-(3-Chloro-4-(1,3-dioxoisoindolin-2-yl)phenyl)-3-methylfuran-2-carboxamide Scaffold, That Potentiate Wild Type and Mutant mGlu1 Receptors Found in …” (J Med Chem, 2015).
Blank lines part the entries; values can stand above or below the compound they belong to.

Tests used:
[1] = biological target: T1, Metabotropic glutamate receptor 1 (Homo sapiens, UniProt Q13255); assay: Positive allosteric modulation of human mGlu1 receptor in HEK293 cells assessed as potentiation of glutamate-induced calcium mobiliztion by Fluo-4AM dye based fluorescence analysis; type: functional, cell-based; conditions: read-out: EC50
Target sequence in this assay (Q13255 whole entry): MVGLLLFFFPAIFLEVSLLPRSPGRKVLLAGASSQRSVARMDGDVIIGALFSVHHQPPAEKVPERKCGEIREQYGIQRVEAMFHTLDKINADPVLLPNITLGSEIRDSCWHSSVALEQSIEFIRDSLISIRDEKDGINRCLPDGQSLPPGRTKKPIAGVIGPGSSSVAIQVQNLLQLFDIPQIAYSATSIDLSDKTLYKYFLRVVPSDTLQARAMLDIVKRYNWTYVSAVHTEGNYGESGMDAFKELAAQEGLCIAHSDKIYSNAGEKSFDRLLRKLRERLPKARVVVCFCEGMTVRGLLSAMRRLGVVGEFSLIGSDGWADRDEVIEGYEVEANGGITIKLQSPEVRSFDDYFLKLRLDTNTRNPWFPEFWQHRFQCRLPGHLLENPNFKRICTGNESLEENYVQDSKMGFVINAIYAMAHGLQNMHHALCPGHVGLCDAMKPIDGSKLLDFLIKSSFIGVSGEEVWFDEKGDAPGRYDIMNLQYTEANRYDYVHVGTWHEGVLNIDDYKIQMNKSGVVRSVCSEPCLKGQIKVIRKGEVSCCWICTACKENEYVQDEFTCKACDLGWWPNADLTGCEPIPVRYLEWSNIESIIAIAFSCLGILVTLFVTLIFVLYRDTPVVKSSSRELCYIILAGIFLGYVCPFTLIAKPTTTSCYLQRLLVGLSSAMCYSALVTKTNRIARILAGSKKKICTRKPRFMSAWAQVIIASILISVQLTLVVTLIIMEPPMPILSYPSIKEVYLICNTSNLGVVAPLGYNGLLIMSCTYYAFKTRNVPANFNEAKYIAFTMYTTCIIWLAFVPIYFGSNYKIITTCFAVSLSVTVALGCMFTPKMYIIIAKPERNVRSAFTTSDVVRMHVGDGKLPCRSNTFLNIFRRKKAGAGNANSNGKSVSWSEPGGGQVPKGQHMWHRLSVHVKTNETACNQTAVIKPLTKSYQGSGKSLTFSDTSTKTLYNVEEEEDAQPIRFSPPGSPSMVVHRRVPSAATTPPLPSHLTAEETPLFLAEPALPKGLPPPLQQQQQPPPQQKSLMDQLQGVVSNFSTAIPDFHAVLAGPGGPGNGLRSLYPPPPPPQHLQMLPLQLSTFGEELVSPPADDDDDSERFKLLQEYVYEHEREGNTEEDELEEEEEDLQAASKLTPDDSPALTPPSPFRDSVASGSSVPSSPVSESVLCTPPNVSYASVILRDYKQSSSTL

[2] = biological target: T1, Metabotropic glutamate receptor 1; assay: Positive allosteric modulation of human mGlu1 receptor in HEK293 cells assessed as potentiation of glutamate-induced calcium mobiliztion by Fluo-4AM dye based fluorescence analysis relative to glutamate; type: functional, cell-based
Target sequence in this assay (Q13255 19-1194 limits assumed): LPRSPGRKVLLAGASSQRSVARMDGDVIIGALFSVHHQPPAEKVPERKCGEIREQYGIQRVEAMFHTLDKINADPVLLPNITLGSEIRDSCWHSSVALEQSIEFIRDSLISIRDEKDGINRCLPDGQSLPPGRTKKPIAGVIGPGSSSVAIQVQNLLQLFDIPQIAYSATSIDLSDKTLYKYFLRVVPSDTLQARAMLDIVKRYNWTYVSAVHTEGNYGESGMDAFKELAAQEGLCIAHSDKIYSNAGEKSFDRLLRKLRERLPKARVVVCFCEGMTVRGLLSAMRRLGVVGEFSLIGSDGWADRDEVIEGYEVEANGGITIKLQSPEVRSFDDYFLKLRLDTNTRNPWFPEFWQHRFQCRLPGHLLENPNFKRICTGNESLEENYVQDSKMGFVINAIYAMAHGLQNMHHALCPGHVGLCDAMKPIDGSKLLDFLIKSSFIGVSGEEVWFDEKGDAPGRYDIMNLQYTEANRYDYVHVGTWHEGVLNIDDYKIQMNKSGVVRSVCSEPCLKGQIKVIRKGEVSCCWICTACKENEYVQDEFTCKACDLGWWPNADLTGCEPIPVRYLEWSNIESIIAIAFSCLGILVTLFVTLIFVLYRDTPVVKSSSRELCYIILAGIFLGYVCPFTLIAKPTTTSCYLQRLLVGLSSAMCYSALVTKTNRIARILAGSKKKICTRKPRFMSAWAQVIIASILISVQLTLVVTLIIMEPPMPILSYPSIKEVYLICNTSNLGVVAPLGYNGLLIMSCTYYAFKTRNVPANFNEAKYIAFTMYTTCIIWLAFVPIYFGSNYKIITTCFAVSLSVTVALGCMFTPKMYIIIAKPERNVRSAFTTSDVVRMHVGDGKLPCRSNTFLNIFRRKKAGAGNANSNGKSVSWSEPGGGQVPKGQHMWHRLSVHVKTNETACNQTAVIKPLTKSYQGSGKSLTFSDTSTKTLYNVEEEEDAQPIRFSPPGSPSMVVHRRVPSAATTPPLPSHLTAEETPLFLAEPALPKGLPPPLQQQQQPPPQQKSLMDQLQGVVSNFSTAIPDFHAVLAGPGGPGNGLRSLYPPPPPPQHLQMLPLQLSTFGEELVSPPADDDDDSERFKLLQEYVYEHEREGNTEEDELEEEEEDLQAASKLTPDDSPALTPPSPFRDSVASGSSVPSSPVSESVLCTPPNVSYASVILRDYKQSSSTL

[3] = biological target: T2, Metabotropic glutamate receptor 4 (Homo sapiens, UniProt Q14833); assay: Positive allosteric modulation of human mGlu4 receptor assessed as potentiation of glutamate-induced calcium mobiliztion by cell based assay relative to PHCCC
[4] = biological target: T2, Metabotropic glutamate receptor 4; assay: Positive allosteric modulation of human mGlu4 receptor assessed as potentiation of glutamate-induced calcium mobiliztion by cell based assay; type: functional
Homo sapiens = species on record: Homo sapiens; assay: Selectivity index, ratio of EC50 for human mGlu4 receptor to EC50 for human mGlu1 receptor
Plasma [5] = assay: Drug level in rat plasma treated with N-(3-chloro-4-(5-chloro-1,3-dioxoisoindolin-2-yl)phenyl)-3-methylfuran-2-carboxamide at 10 uM after 4 hrs by mass spectrometry; type: ADME, cell-free
Procedure, shortened: (§1)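 Compound incubated at 10 μM in rat or human plasma at 37 °C. Samples taken at 0 and 4 h were analysed by mass spectrometry for parent and metabolites.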

Plasma [6] = assay: Drug level in human plasma treated with N-(3-chloro-4-(5-chloro-1,3-dioxoisoindolin-2-yl)phenyl)-3-methylfuran-2-carboxamide at 10 uM after 4 hrs by mass spectrometry; type: ADME, cell-free; procedure, shortened: as §1
[7] = Intrinsic clearance in human liver microsomes at 1 uM by LC-MS/MS analysis; type: ADME; conditions: read-out: CLH
[8] = biological target: Metabotropic glutamate receptor 3 (Homo sapiens) (UniProt Q14832); assay: Positive allosteric modulation of mGlu3 receptor (unknown origin) assessed as potentiation of glutamate-induced response by cell-based assay
Procedure, shortened: (§2)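 Selectivity counterscreen at the other mGlu subtypes using the standard fold-shift paradigm. Compound was tested at 10 μM against the glutamate concentration-response curve, and the shift of that curve was read.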

[9] = biological target: Metabotropic glutamate receptor 6 (Homo sapiens) (UniProt O15303); assay: Positive allosteric modulation of mGlu6 receptor (unknown origin) assessed as potentiation of glutamate-induced response by cell-based assay; procedure, shortened: as §2
Cytochrome P450 2C9 = Cytochrome P450 2C9 (Homo sapiens, UniProt P11712); assay: Inhibition of CYP2C9 in human liver microsomes by LC-MS/MS analysis; type: ADME
[10] = biological target: Metabotropic glutamate receptor 2 (Homo sapiens) (UniProt Q14416); assay: Positive allosteric modulation of mGlu2 receptor (unknown origin) assessed as potentiation of glutamate-induced response by cell-based assay; procedure, shortened: as §2
Plasma [11] = assay: Metabolic stability in human plasma; type: ADME, cell-free; procedure, shortened: as §1
[12] = Drug concentration in Sprague-Dawley rat brain at 0.2 mg/kg, iv after 0.25 hrs by LC-MS/MS analysis; conditions: read-out: Drug uptake
[13] = biological target: Metabotropic glutamate receptor 5 (Homo sapiens) (UniProt P41594); assay: Positive allosteric modulation of mGlu5 receptor (unknown origin) assessed as potentiation of glutamate-induced response by cell-based assay; procedure, shortened: as §2
Plasma [14] = assay: Fraction unbound in rat plasma; type: ADME, cell-free
Cytochrome P450 1A2 = biological target: T3, Cytochrome P450 1A2 (Homo sapiens, UniProt P05177); assay: Inhibition of CYP1A2 in human liver microsomes by LC-MS/MS analysis; type: ADME
T3 sequence (P05177 whole entry): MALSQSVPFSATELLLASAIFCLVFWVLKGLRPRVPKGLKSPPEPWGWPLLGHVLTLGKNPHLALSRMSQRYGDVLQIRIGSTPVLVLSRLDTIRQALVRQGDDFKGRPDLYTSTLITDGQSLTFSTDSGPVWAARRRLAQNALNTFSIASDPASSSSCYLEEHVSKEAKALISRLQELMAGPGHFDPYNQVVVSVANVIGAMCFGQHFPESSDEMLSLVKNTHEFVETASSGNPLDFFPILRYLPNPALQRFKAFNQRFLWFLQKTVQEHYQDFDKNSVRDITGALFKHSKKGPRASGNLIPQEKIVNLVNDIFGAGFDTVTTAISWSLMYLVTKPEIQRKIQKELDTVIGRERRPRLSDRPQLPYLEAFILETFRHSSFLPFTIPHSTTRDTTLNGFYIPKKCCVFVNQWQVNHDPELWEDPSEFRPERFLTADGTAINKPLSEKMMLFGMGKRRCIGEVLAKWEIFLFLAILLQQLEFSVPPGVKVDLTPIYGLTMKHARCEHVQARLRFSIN

[15] = Plasma clearance in Sprague-Dawley rat at 0.2 mg/kg, iv by LC-MS/MS analysis
Rattus norvegicus = assay: Volume of distribution at steady state in Sprague-Dawley rat at 0.2 mg/kg, iv by LC-MS/MS analysis; conditions: in vivo
[16] = Plasma concentration in Sprague-Dawley rat at 0.2 mg/kg, iv after 0.25 hrs by LC-MS/MS analysis
[17] = biological target: Metabotropic glutamate receptor 7 (Homo sapiens) (UniProt Q14831); assay: Positive allosteric modulation of mGlu7 receptor (unknown origin) assessed as potentiation of glutamate-induced response by cell-based assay; procedure, shortened: as §2
[18] = Half life in Sprague-Dawley rat at 0.2 mg/kg, iv by LC-MS/MS analysis; conditions: in vivo
[19] = biological target: Metabotropic glutamate receptor 8 (Homo sapiens) (UniProt O00222); assay: Positive allosteric modulation of mGlu8 receptor (unknown origin) assessed as potentiation of glutamate-induced response by cell-based assay; procedure, shortened: as §2
Cytochrome P450 2D6 = Cytochrome P450 2D6 (Homo sapiens, UniProt P10635); assay: Inhibition of CYP2D6 in human liver microsomes by LC-MS/MS analysis; type: ADME
Cytochrome P450 3A4 = Cytochrome P450 3A4 (Homo sapiens, UniProt P08684); assay: Inhibition of CYP3A4 in human liver microsomes by LC-MS/MS analysis; type: ADME
[20] = Mean residence time in Sprague-Dawley rat at 0.2 mg/kg, iv by LC-MS/MS analysis; conditions: in vivo
[21] = biological target: Metabotropic glutamate receptor 1 (Rattus norvegicus, UniProt P23385); assay: Positive allosteric modulation of rat mGlu1 receptor assessed as potentiation of glutamate-induced calcium mobiliztion by cell based assay; type: functional
Procedure, shortened: (§3)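 Rat mGlu1 WT calcium mobilization concentration-response curves. EC50 and % Glu Max were derived from the curves.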

Brain = assay: Drug concentration in C57BL/6 mouse brain at 100 mg/kg, ip administered as single dose; type: ADME, organism-based; conditions: in vivo, read-out: Drug uptake
[22] = biological target: T1, Metabotropic glutamate receptor 1; assay: Agonist activity at human mGlu1 receptor in HEK293 cells assessed as calcium mobilization at 10 uM by Fluo-4AM dye based fluorescence analysis; type: functional, cell-based
Target sequence in this assay (Q13255 19-1194 limits assumed): as the sequence (Q13255 19-1194 limits assumed) above

Mus musculus = assay: Toxicity in C57BL/6 mouse assessed as seizure activity at 100 mg/kg, ip administered as single dose measured for 3 hrs; type: organism-based; conditions: in vivo
Procedure, shortened: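 Male C57Bl/6 mice (25−30 g) dosed ip in 10% Tween 80 at 10 mL/kg: the mGlu5 ago-PAM at 1 or 3 mg/kg, the mGlu1 PAMs at 100 mg/kg. Behaviour was monitored continuously for 3 h and scored on a modified Racine scale (0−5).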

[23] = biological target: Metabotropic glutamate receptor 1 (Rattus norvegicus) (UniProt P23385); assay: Positive allosteric modulation of rat mGlu1 receptor assessed as potentiation of glutamate-induced calcium mobiliztion by cell based assay relative to glutamate; type: functional; procedure, shortened: as §3
[24] = biological target: T1, Metabotropic glutamate receptor 1; assay: Positive allosteric modulation of human mGlu1 receptor in HEK293 cells assessed as potentiation of glutamate-induced calcium mobiliztion at 10 uM by Fluo-4AM dye based fluorescence analysis; type: functional, cell-based
Target sequence in this assay (Q13255 19-1194 limits assumed): as the sequence (Q13255 19-1194 limits assumed) above

[25] = Ratio of drug level in brain to plasma of Sprague-Dawley rat at 0.2 mg/kg, iv after 0.25 hrs by LC-MS/MS analysis; conditions: read-out: BPR

T2 sequence (Q14833 whole entry): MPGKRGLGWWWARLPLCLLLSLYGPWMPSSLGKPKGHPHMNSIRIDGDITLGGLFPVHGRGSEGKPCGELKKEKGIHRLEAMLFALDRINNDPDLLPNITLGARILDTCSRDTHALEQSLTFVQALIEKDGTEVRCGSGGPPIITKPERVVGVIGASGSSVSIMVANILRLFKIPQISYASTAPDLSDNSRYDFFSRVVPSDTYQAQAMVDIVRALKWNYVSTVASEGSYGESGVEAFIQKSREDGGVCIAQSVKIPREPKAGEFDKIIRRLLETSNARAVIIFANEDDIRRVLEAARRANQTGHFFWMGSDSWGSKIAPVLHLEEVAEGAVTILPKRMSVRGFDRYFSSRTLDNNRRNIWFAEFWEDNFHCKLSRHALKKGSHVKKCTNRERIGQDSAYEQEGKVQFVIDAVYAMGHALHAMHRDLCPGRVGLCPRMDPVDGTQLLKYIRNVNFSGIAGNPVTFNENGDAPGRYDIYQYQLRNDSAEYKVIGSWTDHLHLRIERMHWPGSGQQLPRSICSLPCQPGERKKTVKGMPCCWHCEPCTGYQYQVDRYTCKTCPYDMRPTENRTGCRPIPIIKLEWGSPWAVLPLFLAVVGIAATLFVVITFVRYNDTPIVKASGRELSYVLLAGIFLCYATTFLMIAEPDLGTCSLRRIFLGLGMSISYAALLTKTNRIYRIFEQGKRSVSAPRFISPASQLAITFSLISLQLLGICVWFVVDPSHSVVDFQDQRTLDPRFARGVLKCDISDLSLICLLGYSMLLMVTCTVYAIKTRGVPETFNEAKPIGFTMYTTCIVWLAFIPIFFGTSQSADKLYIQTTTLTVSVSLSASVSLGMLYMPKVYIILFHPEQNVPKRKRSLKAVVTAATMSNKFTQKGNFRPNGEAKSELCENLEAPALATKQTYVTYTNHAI
Sequence of Metabotropic glutamate receptor 6 (Homo sapiens) (O15303 whole entry): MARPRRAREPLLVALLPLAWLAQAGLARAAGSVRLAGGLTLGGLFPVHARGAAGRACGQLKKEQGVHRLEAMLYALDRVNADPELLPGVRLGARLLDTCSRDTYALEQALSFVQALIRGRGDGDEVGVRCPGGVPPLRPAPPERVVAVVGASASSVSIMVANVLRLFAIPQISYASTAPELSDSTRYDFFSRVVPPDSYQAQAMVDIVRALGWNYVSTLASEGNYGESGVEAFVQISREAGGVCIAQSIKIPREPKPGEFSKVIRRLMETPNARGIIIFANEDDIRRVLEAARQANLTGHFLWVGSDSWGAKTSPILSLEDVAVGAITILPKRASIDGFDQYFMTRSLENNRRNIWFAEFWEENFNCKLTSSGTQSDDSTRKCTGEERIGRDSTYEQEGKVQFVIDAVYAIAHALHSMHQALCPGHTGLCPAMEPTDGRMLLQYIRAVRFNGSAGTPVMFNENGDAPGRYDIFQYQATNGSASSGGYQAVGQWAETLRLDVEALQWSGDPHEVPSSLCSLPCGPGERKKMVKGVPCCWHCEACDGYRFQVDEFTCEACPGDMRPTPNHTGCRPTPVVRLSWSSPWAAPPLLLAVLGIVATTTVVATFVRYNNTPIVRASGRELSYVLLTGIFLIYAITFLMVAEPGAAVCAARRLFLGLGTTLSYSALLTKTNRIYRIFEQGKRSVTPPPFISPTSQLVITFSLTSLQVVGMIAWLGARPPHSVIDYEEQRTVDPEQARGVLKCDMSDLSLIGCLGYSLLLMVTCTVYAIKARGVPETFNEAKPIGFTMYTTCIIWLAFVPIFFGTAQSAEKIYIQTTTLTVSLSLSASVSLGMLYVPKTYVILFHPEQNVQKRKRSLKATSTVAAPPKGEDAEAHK
Sequence of Metabotropic glutamate receptor 2 (Homo sapiens) (Q14416 19-872 limits assumed): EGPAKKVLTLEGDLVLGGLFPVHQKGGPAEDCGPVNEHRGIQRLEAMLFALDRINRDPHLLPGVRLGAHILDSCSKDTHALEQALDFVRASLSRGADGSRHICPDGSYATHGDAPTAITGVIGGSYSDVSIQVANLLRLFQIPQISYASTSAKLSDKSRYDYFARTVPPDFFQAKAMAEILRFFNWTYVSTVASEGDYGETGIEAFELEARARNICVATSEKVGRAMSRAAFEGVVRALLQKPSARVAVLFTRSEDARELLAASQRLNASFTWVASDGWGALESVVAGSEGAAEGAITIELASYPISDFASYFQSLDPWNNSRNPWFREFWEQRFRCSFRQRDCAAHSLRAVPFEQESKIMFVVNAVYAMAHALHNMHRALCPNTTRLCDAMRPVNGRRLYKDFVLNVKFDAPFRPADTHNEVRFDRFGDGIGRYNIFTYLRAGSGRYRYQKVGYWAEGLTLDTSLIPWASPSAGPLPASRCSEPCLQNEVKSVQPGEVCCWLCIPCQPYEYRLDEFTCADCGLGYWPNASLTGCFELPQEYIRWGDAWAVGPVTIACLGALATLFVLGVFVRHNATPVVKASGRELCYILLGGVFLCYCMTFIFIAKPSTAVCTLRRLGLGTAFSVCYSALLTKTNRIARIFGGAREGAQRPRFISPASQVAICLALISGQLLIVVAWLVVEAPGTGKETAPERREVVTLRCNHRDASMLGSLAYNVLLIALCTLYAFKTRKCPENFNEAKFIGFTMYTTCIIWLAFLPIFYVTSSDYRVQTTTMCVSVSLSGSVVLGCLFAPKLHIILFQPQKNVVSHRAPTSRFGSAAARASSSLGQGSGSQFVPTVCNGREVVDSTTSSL

Structure (SMILES): Cc1ccoc1C(=O)Nc1ccc(N)c(Cl)c1
Drug metabolism (Plasma [5]): metabolite_detected
Drug metabolism (Plasma [6]): metabolite_detected

Structure (SMILES): O=C(Nc1ccc(N2C(=O)c3ccccc3C2=O)c(Cl)c1)c1cnn[nH]1
EC50 [1]: > 10000 nM

Structure (SMILES): O=C(Nc1ccc(N2C(=O)c3ccccc3C2=O)c(Cl)c1)c1ccc(C(F)(F)F)o1
EC50 [1]: > 10000 nM
%max [2]: 43%

Structure (SMILES): O=C(Nc1ccc(N2C(=O)c3ccccc3C2=O)c(Cl)c1)c1occc1-c1ccccc1
EC50 [1]: > 10000 nM

Structure (SMILES): O=C(Nc1ccc(N2C(=O)c3ccccc3C2=O)c(Cl)c1)c1cocn1
EC50 [1]: > 10000 nM

Structure (SMILES): O=C(Nc1ccc(N2C(=O)c3ccccc3C2=O)c(Cl)c1)C1CCCO1 (stereo unspecified)
EC50 [1]: > 10000 nM

Structure (SMILES): O=C(Nc1ccc(N2C(=O)c3ccccc3C2=O)c(Cl)c1)c1ccno1
EC50 [1]: > 10000 nM

Continued, in another order:

EC50 [1]: > 10000 nM
%max [2]: 60%
Structure (SMILES): Cc1ccc(C(=O)Nc2ccc(N3C(=O)c4ccccc4C3=O)c(Cl)c2)o1

%max [3]: 97%
EC50 ([4]; read-out: EC50): 712 nM
EC50 ([4]; read-out: pEC50 (converted)): 724 nM
EC50 [1]: 24.1 nM
Ratio EC50 (Homo sapiens): 29.7
%max [2]: 88%
Structure (SMILES): Cc1ccoc1C(=O)Nc1ccc(N2C(=O)c3ccc(F)cc3C2=O)c(Cl)c1

%max [3]: 163%
EC50 ([4]; read-out: EC50): 1140 nM
EC50 [1]: 33 nM
Ratio EC50 (Homo sapiens): 34.5
%max [2]: 91%
Structure (SMILES): Cc1ccoc1C(=O)Nc1ccc(N2C(=O)c3cccc(Cl)c3C2=O)c(Cl)c1

EC50 [1]: > 10000 nM
Structure (SMILES): O=C(Nc1ccc(N2C(=O)c3ccccc3C2=O)c(Cl)c1)c1cnco1

%max [3]: 153%
EC50 ([4]; read-out: EC50): 620 nM
EC50 [1]: 24.3 nM
Ratio EC50 (Homo sapiens): 25.5
%max [2]: 86%
Structure (SMILES): Cc1ccoc1C(=O)Nc1ccc(N2C(=O)c3cccc(C)c3C2=O)c(Cl)c1

EC50 [1]: > 10000 nM
Structure (SMILES): O=C(Nc1ccc(N2C(=O)c3ccccc3C2=O)c(Cl)c1)c1cc2ccccc2o1

EC50 [1]: 97 nM
%max [2]: 118%
Structure (SMILES): Cc1ccoc1C(=O)Nc1ccc(N2C(=O)c3ccccc3C2=O)c(Cl)c1

EC50 [1]: 4470 nM
%max [2]: 107%
Structure (SMILES): O=C(Nc1ccc(N2C(=O)c3ccccc3C2=O)c(Cl)c1)c1cscn1

EC50 [1]: > 10000 nM
Structure (SMILES): O=C(Nc1ccc(N2C(=O)c3ccccc3C2=O)c(Cl)c1)c1ncco1

EC50 [1]: 550 nM
%max [2]: 76%
Structure (SMILES): O=C(Nc1ccc(N2C(=O)c3ccccc3C2=O)c(Cl)c1)c1ccco1

CLint scaled at 1 µM [7]: 167 mL/min/kg
fold change (FC) [8]: < 2
fold change (FC) [9]: < 2
IC50 (Cytochrome P450 2C9): > 30000 nM
fold change (FC) [10]: < 2
Stability (Plasma [11]): Unstable
concentration at 0.25 h [12]: 35.2 ng/mL
fold change (FC) [13]: < 2
%max [3]: 18%
Fu (Plasma [14]): 0.03
IC50 (Cytochrome P450 1A2): > 30000 nM
EC50 ([4]; read-out: EC50): > 10000 nM
EC50 [1]: 98.8 nM
clearance [15]: 382 mL/min/kg
%max [2]: 94%
Vdss (Rattus norvegicus): 3 L/kg
concentration at 0.25 h [16]: 12.5 ng/mL
fold change (FC) [17]: < 2
half-life [18]: 5.38 min
fold change (FC) [19]: < 2
IC50 (Cytochrome P450 2D6): > 30000 nM
IC50 (Cytochrome P450 3A4): > 30000 nM
MRT [20]: 7.85 min
EC50 [21]: 113 nM
concentration (Brain): 2520 nM
Activity [22]: < 20%
%max [23]: 115%
fold change (FC) [24]: 10.9
Kp at 0.25 h [25]: 2.81
Structure (SMILES): Cc1ccoc1C(=O)Nc1ccc(N2C(=O)c3ccncc3C2=O)c(Cl)c1
Activity (Mus musculus): Non-toxic
